# FGF22 binding: binders of human FGF22 protein, primary screen, FGF22 synaptogenesis inhibitor project, biophysical, thermal shift, single point; Fibroblast growth factor 22 (Homo sapiens), Q9HCT0; recombinant FGF22 thermal shift, SYPRO orange fluorescence; percent of sucrose octasulfate shift, DMSO zero; activity (Tm shift, normalised), % at 9.99 µM; 340,000 compounds, 1.5% hits;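 active = mean Tm shift, scaled 0 neutral to 100 positive control, at about 1.3% or above, every replicate too, limit read from the data; inconclusive = no clear call, values can overlap the other calls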
# F508del corr: F508del CFTR correction, initial screen, CFBE line, single point; CFBE cells, YFP halide quenching; stimulated with forskolin plus potentiator P3; % fluorescence drop versus neutral controls; activity (quench increase), % at 7.58 µM; 350,000 compounds, 0.36% hits; AID 720511, 2013;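 active = mean added fluorescence quench of at least 8% versus neutral control, with both replicates also reaching 8%; inconclusive = only one of the mean or replicate conditions met; inactive = mean below 8% and not both replicates reaching 8%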;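 note: cells transiently co-express mutant CFTR-F508del with the halide-sensitive YFP; corrector assay measuring rescue of mutant channel to the surface after 24 h compound exposure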
# E-selectin induc: E-selectin induction in HUVECs, primary screen, imaging, HUVEC, immunofluorescence imaging, single point | normalized: neutral wells 0, TNF-alpha wells 100 | AID 686992, 2013 | 260,000 compounds, 0.37% hits | activation, % at 7.58 µM | P16581;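 active = mean E-selectin-positive cell signal at least 10% of the positive control, reached in at least 60% of replicates, without over 20% cell loss; inconclusive = no rule given, readout overlaps actives, possibly toxicity-flagged; inactive = the rest, including those meeting only one limit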
# Target sequence (P16581 whole entry, looked up): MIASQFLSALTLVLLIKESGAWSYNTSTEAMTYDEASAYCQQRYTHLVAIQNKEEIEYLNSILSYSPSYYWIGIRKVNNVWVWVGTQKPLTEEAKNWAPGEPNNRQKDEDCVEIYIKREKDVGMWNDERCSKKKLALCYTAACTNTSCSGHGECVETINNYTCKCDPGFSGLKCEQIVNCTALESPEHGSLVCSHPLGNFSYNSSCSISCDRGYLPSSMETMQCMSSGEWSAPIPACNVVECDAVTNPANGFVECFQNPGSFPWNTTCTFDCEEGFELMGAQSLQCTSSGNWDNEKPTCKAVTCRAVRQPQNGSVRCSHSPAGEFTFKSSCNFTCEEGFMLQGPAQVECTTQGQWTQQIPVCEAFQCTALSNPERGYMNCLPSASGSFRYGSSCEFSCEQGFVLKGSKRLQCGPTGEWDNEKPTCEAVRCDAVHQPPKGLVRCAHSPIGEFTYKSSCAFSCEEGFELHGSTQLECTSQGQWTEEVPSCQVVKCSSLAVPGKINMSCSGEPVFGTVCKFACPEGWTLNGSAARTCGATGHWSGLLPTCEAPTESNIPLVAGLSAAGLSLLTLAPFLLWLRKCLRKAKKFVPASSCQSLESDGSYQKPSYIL
#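 Read-out basis: % PE-positive cells; Test system: HUVEC primary endothelial cells; Technique: immunofluorescence imaging; Dosing: single-point compound dose.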
# DENV2 CPE rescue: inhibitors of DENV2 cytopathic effect, primary screen, cell-based, plate reader, single concentration | DENV2-infected cells, cytopathic effect rescue | 350,000 compounds, 1.7% hits | CPE inhibition, % at 9.99 µM; in the data active = CPE inhibition above about 20%, passing the limit was not always enough; inconclusive = no clear call, values can overlap the other calls; tested in BHK-21 cells;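 note: 0% = median of neutral control wells and 100% = median of positive control wells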
# ERAP1 inh: human ERAP1 aminopeptidase inhibitors, primary screen, biochemical, single point, plate reader | 340,000 compounds, 0.15% hits | recombinant ERAP1, Leu-AMC fluorescence, 60 min | inhibition, % at 10.7 µM | Endoplasmic reticulum aminopeptidase 1 (Homo sapiens), Q9NZ08;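 active = mean replicate inhibition of at least 30%, or all replicates individually reaching that 30% level; inactive = mean below 30% and not every replicate reaching it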;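 note: 0% = neutral control wells and 100% = L-leucinethiol positive control wells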
# Numbers without * were called inactive; ? = inconclusive; · = no result shown; ! = not confirmed by another sample. An excerpt weighted towards active compounds, which were near 3.7% of everything screened.
SMILES,FGF22 binding,F508del corr,E-selectin induc,DENV2 CPE rescue,ERAP1 inh
COc1ccc([C@@H]2[C@@H]3C(=O)N(C(C)(C)C)C(=O)[C@@H]3[C@]3(Cc4ccccc4)C(=O)N(c4ccc(OC)cc4)C(=O)N23)cc1,0,3,0,?,-3
CN(C)C(=O)c1ccc(-c2ccccc2[C@@H]2[C@H](C#N)N(C(=O)C3CCC3)[C@H]2CO)cc1,0,1,0,2,0
CN(CCOC(=O)c1cccc(F)c1)Cc1ccccc1,43*,-1,·,8,-5
C[C@@H](NC(=O)C[C@H]1CC[C@@H]2[C@H](COC[C@H](O)CN2C(=O)Nc2ccccc2)O1)c1ccccc1,0,-1,0,21*,-1
O=C(C[C@@H]1CC[C@@H](NC(=O)CN2CCOCC2)[C@H](CO)O1)NC1CCCCC1,0,1,0,-5,·
CN(Cc1ccc(Cl)c(Cl)c1)C(=O)C1CC(=O)N(c2ccc3c(c2)OCCO3)C1 (configuration not stated),0,1,0,30*,6
CCC(=O)Nc1ccc2c(c1)OC[C@H](C)N(C(=O)Cc1cccnc1)C[C@H](C)[C@H](OC)CN(C)C2=O,0,0,0,1,1
CCn1c(CNC(=O)c2ccco2)nnc1SCC(=O)c1ccc(F)cc1,0,-5,0,3,-2
Cc1cccc(C)c1-n1c(SCC(=O)Nc2ccc(C(=O)O)cc2)nnc1-c1cccc(S(=O)(=O)N(C)C)c1,43*,0,·,3,-4
COC(=O)[C@@H]1[C@H](CCc2ccccc2)NC(=O)N(Cc2ccccc2)[C@@H]1C,0,1,0,68*,0
CN1[C@@H]2c3ccc(-c4ccncc4)c(=O)n3C[C@H]1[C@H](CO)[C@H]2C(=O)N1CCC(Cc2ccccc2)CC1,0,·,0,25*,·
CN(C)CC(=O)Nc1ccc2c(c1)[C@H]1C[C@H](CC(=O)N3CCOCC3)O[C@H](CO)[C@H]1O2,0,-1,1,4,·
CC(NC(=S)NC1CCC(C(C)(C)C)CC1)c1ccccc1 (configuration not stated),0,-3,0,23*,-4
COc1ccc2c3c(n(C)c2c1)[C@@H](CO)N(C(=O)c1ccccn1)CC31CCN(C(=O)c2ccccn2)CC1,0,2,1,1,-6
Cc1ccccc1S(=O)(=O)N1[C@@H]2CNC[C@H]1C2c1ccc(/C=C/c2ccccc2)cc1 (some centres not stated),·,1,0,25*!,-2
COc1cc(CCC(=O)OCC(=O)Nc2ccccc2C#N)cc(OC)c1OC,0,5,458*,·,-1
CCc1ccc(NC(=O)CO/N=C(\C)c2cc3ccccc3o2)cc1,44*,4,·,-2,-5
COc1ccc(N(C(=O)c2ccncc2)S(=O)(=O)c2ccc3c4c(cccc24)C(=O)N3C)cc1,0,·,·,3,-2
CCN(CC)CCNC(=O)c1ccc(NC(=O)c2ccc(S(=O)(=O)N(C)c3ccccc3OC)cc2)cc1,0,0,·,1,-2
CC(C)NC(=O)N1CC2(C1)[C@H](c1ccccc1)[C@@H](CO)N2C(=O)c1ccccn1,0,0,0,33*,·
CCOC(=O)c1c[nH]n2c(=S)ncnc12,43*,1,1,-6,2
COc1ccc(S(=O)(=O)Nc2ccc3c(c2)C(=O)N([C@@H](C)CO)C[C@@H](C)[C@@H](CN(C)S(=O)(=O)c2cn(C)cn2)OCCCC[C@H](C)O3)cc1,0,3,-1,16,0
Cc1ccccc1S(=O)(=O)N1CC(=O)N2[C@@H](CO)[C@H](c3ccc(C#CCC4CCCC4)cc3)[C@@H]2C1,·,-4,-1,-1,2
CN(C)c1cc[n+](CC(=O)Nc2ccc(OC(F)F)cc2)cc1,0,-1,0,1,107*
CCCOc1ccc(C(=O)Nc2ccc(S(=O)(=O)N3CCN(C)CC3)cc2)cc1,0,-3,·,9,-4
SMILES,FGF22 binding,F508del corr,E-selectin induc,DENV2 CPE rescue,ERAP1 inh
COc1ccc(NC(=O)N(Cc2cc3cc(C)ccc3[nH]c2=O)CC2CCCO2)cc1 (configuration not stated),0,-3,-2,2,2
C[C@@H]1CN([C@@H](C)CO)C(=O)c2cc(NS(=O)(=O)c3ccccc3)ccc2O[C@@H](C)CCCCO[C@@H]1CN(C)C(=O)c1ccncc1,0,1,0,-1,2
Cc1ccc(NC(=S)NC(=O)C2CCC2)cc1C,0,6,-1,69*,-3
CN(C)CC(=O)N1CC[C@H]2[C@@H]1c1cc(-c3ccccc3F)ccc1N(C)[C@H]2CO,0,-1,0,22*,·
O=C(C[C@@H]1C[C@H]2c3cc(NC(=O)c4ccc5c(c4)OCO5)ccc3O[C@H]2[C@@H](CO)O1)NCC1CC1,0,-2,0,27*,2
CNc1ccccc1C(=O)OCC(=O)c1ccccc1,0,0,·,32*,1
COc1ccccc1C#Cc1ccc([C@@H]2[C@H](C#N)N(C(=O)C3CCC3)[C@H]2CO)cc1,0,1,0,-9,2
O=C(NC1CCC1)[C@@H]1[C@@H](CO)[C@@H]2Cn3c(cccc3=O)[C@@H]2N1CC1CCOCC1,·,-2,0,-1,-1
COc1ccc(NC(=S)N(C)CC2COc3ccccc3O2)cc1 (configuration not stated),0,-1,·,-4,-1
O=C(C1CCOCC1)N1C[C@H]2[C@@H](c3ccccc31)[C@@H](CO)N2C(=O)c1ccccc1,-1,0,1,97*,4
COc1cc(C(=O)Nc2nc3ccc(S(C)(=O)=O)cc3s2)cc(OC)c1C,0,0,0,3,·
CCCN1C[C@@H](C)[C@H](OC)CN(C)C(=O)c2cc(NC(=O)c3cccc(F)c3)ccc2OC[C@@H]1C,0,2,0,-10,-3
CC(C)NC(=O)N(C)C[C@H]1Oc2c(NC(=O)CCCCCC(=O)Nc3ccccc3N)cccc2C(=O)N([C@@H](C)CO)C[C@@H]1C,0,0,-11,-1,2
Cn1c(SCC(=O)Nc2ccccc2F)nnc1-c1cccnc1,0,-2,0,-3,·
O=C(Nc1cc(Cl)cc(Cl)c1)N[C@H]1CC[C@H](CCNS(=O)(=O)c2cccc(F)c2)O[C@H]1CO,0,3,0,3,1
O=C(CSC(=S)N1CCOCC1)Nc1ncc2c(n1)CC(c1ccco1)CC2=O (configuration not stated),0,1,·,30*,-4
O=C(O)C[C@H]1CC[C@H](NC(=O)CCN2CCCCC2)[C@H](CO)O1,·,0,0,-6,0
